The source made the active and inactive calls. The rule behind the calls is not given here.
How the values were obtained:
[1] = system: Staphylococcus aureus; assay: Inhibition of intrinsic ATPase activity of Staphylococcus aureus SecA expressed in Escherichia coli BL21.19 cells assessed as hydrolysis of ATP after 2 hrs by malachite green colorimetric method; details: dose or concentration not given here
Outline: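 His-tagged saSecA1 at 4 µM (400 µg/ml) was incubated at 28 °C for 2 h with 100 µM ATP. Buffer was 50 mM HEPES, 50 mM KCl, 2 mM MgCl2, 0.4 mg/ml BSA, pH 7.5. Liberated Pi was quantified with malachite green (20 min room temperature, 660 nm).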

[2] = system: Escherichia coli; assay: Inhibition of intrinsic ATPase activity of Escherichia coli SecA expressed in Escherichia coli BL21.19 cells assessed as hydrolysis of ATP at 200 uM after 2 hrs by malachite green colorimetric method
Outline: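 Single-concentration screen: compound at 200 µM with His-tagged ecSecA at 0.5 µM (50 µg/ml) and 100 µM ATP, 37 °C, 2 h. Buffer was 50 mM Tris–HCl, 50 mM KCl, 5 mM MgCl2, 0.4 mg/ml BSA, pH 8.0. Free Pi was detected with malachite green reagent (20 min rt, absorbance 660 nm).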

[3] = Inhibition of intrinsic ATPase activity of Escherichia coli SecA expressed in Escherichia coli BL21.19 cells assessed as hydrolysis of ATP after 2 hrs by malachite green colorimetric method
Outline: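 Recombinant His-tagged ecSecA at 0.5 µM (50 µg/ml) was incubated at 37 °C with 100 µM ATP and compound (0–200 µM) for 2 h. Buffer was 50 mM Tris–HCl, 50 mM KCl, 5 mM MgCl2, 0.4 mg/ml BSA, pH 8.0. Released Pi was read with malachite green (20 min rt, 660 nm). Rates were taken relative to no-compound, and IC50 was fitted by nonlinear regression from three independent experiments.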

[4] = system: Escherichia coli; assay: Mixed-type inhibition of ATPase activity of Escherichia coli SecA expressed in Escherichia coli BL21.19 cells assessed as hydrolysis of ATP after 2 hrs using MM equation at 25 to 200 uM by malachite green colorimetric method
[5] = Inhibition of ATPase activity of Escherichia coli SecA expressed in Escherichia coli BL21.19 cells assessed as hydrolysis of ATP after 2 hrs using Dixon plot analysis by malachite green colorimetric method

With `Nc1nc(N2CCOCC2)c2sc(C#Cc3ccccc3)nc2n1` the inhibition [1] was 40% and the Activity [2] was “Active”.

Work on `CC(=O)N1CCN(c2nc(N)nc3nc(-c4ccc(F)cc4)sc23)CC1` yielded an inhibition [2] of 50%.

For `COCCNc1nc2nc(N)nc(N3CCOCC3)c2s1`, the Activity [2] was “Active”.

With `Nc1nc(N2CCOCC2)c2sc(-c3ccc(F)cc3)nc2n1` the Activity [2] was “Active”.

Molecule `Cc1cccc(NC(=O)N2CCN(c3nc4nc(N)nc(-c5ccc(F)cc5)c4s3)CC2)c1` has an inhibition [1] of 40% and an inhibition [2] of 50%.

Molecule `Cc1cccc(NC(=O)N2CCN(c3nc(N)nc4nc(-c5ccc(F)cc5)sc34)CC2)c1` has an inhibition [1] of 40%.

`CC(C)(C)OC(=O)N1CCN(c2nc3nc(N)nc(-c4ccc(F)cc4)c3s2)CC1` showed an inhibition [2] of 50%.

With `Nc1nc(N2CCN(C(=O)COc3ccc(Cl)cc3)CC2)c2sc(-c3ccc(F)cc3)nc2n1` the inhibition [2] was 50%.

Work on `COCCNc1nc2nc(N)nc(-c3ccc(F)cc3)c2s1` yielded an inhibition [2] of 50%.

For `Nc1nc(N2CCOCC2)c2sc(/C=C/c3ccccc3)nc2n1`, the inhibition [1] was 40%, the IC50 [3] was 197 µM and the inhibition [2] was 70%.

In the case of `Nc1nc(-c2ccc(F)cc2)c2sc(N3CCN(C(=O)COc4ccc(Cl)cc4)CC3)nc2n1`, the inhibition [4] is reported as “Active”, the IC50 [3] is reported as 135 µM and the Ki [5] is reported as 60 µM. It also gave an inhibition [2] of 76%.

In the case of `Nc1nc(N2CCOCC2)c2sc(N3CCOCC3)nc2n1`, the Activity [2] is reported as “Active”.

`Nc1nc(-c2ccc(F)cc2)c2sc(N3CCNCC3)nc2n1` gave an inhibition [2] of 35%.

From ChEMBL document CHEMBL1641421, “Synthesis of novel 5-amino-thiazolo[4,5-d]pyrimidines as E. coli and S. aureus SecA inhibitors” (Bioorg Med Chem, 2011)
